# According to ChEMBL document CHEMBL1909525, “Synthesis and anticonvulsant activity of novel 2,6-diketopiperazine derivatives. Part 1: perhydropyrrole[1,2-a]pyrazines” (Eur J Med Chem, 2011):
# Calls of active or inactive are those of the source. The calls are words filed in the database; no cut-off is given here.
# Key:
# Mus musculus [1] = assay: Anticonvulsant activity in albino Carworth Farms No.1 mouse assessed as protection against electric-current for 3 secs-induced seizure at 100 mg/kg, ip after 2 hrs by 6Hz minimal clonic seizure test; assay type: functional, organism-based; parameters: dose 100 mg/kg
# In short: (§1)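 6 Hz psychomotor seizure test in mice. Compound given i.p. as a suspension in 0.5% methylcellulose. Corneal stimulation at 32 mA, 0.2-ms monopolar rectangular pulses at 6 Hz for 3 s, from a constant-current device. Tests run 0.25–4 h after dosing. A mouse counted as protected if it resumed normal exploratory behaviour within 10 s; scored as protected/tested.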
# Mus musculus [2] = assay: Neurotoxicity in albino Carworth Farms No.1 mouse assessed as motor impairment at 30 mg/kg, ip after 0.5 hrs by rotarod test; assay type: toxicity, organism-based; parameters: dose 30 mg/kg, route intraperitoneal; details: in vivo
# In short: (§2)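 Rotorod neurotoxicity in mice at 6 r.p.m. Compound given i.p. (30, 100, 300 mg/kg) in 0.5% methylcellulose; tested at 30 min and 4 h. Impairment is inability to keep equilibrium on the rod for a given time; scored as impaired/tested.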
# Mus musculus [3] = assay: Neurotoxicity in albino Carworth Farms No.1 mouse assessed as motor impairment at 100 mg/kg, ip after 0.5 hrs by rotarod test; assay type: toxicity, organism-based; parameters: dose 100 mg/kg, route intraperitoneal; details: in vivo; in short: as §2
# Mus musculus [4] = assay: Neurotoxicity in albino Carworth Farms No.1 mouse assessed as motor impairment at 300 mg/kg, ip after 0.5 hrs by rotarod test; assay type: toxicity, organism-based; parameters: dose 300 mg/kg, route intraperitoneal; details: in vivo; in short: as §2
# Mus musculus [5] = assay: Anticonvulsant activity in albino Carworth Farms No.1 mouse assessed as protection against electric-current for 3 secs-induced seizure at 100 mg/kg, ip after 0.25 hrs by 6Hz minimal clonic seizure test; assay type: functional, organism-based; parameters: dose 100 mg/kg; in short: as §1
# Mus musculus [6] = assay: Anticonvulsant activity in albino Carworth Farms No.1 mouse assessed as protection against subcutaneous metrazol-induced seizure at 30 mg/kg, ip after 0.5 hrs; assay type: functional, organism-based; parameters: dose 30 mg/kg
# In short: (§3)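 Mouse scMET test. Compound given i.p. (30, 100 or 300 mg/kg) in 0.5% methylcellulose. Pentylenetetrazole 85 mg/kg (CD97) given s.c. at 0.5 or 4 h, then mice observed for 30 min. Protection is absence of clonic spasms; scored as protected/tested.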
# Mus musculus [7] = assay: Anticonvulsant activity in albino Carworth Farms No.1 mouse assessed as protection against subcutaneous metrazol-induced seizure at 30 mg/kg, ip after 4 hrs; assay type: functional, organism-based; parameters: dose 30 mg/kg; in short: as §3
# Mus musculus [8] = assay: Anticonvulsant activity in albino Carworth Farms No.1 mouse assessed as protection against subcutaneous metrazol-induced seizure at 100 mg/kg, ip after 0.5 hrs; assay type: functional, organism-based; parameters: dose 100 mg/kg; in short: as §3
# Mus musculus [9] = assay: Anticonvulsant activity in albino Carworth Farms No.1 mouse assessed as protection against subcutaneous metrazol-induced seizure at 100 mg/kg, ip after 4 hrs; assay type: functional, organism-based; parameters: dose 100 mg/kg; in short: as §3
# Mus musculus [10] = assay: Anticonvulsant activity in albino Carworth Farms No.1 mouse assessed as protection against subcutaneous metrazol-induced seizure at 300 mg/kg, ip after 0.5 hrs; assay type: functional, organism-based; parameters: dose 300 mg/kg; in short: as §3
# Mus musculus [11] = assay: Anticonvulsant activity in albino Carworth Farms No.1 mouse assessed as protection against subcutaneous metrazol-induced seizure at 300 mg/kg, ip after 4 hrs; assay type: functional, organism-based; parameters: dose 300 mg/kg; in short: as §3
# Mus musculus [12] = assay: Anticonvulsant activity in albino Carworth Farms No.1 mouse assessed as protection against electric-current for 3 secs-induced seizure at 100 mg/kg, ip after 4 hrs by 6Hz minimal clonic seizure test; assay type: functional, organism-based; parameters: dose 100 mg/kg; in short: as §1
# Mus musculus [13] = assay: Neurotoxicity in albino Carworth Farms No.1 mouse assessed as motor impairment at 100 mg/kg, ip after 0.25 hrs by rotarod test; assay type: toxicity, organism-based; parameters: dose 100 mg/kg, route intraperitoneal; details: in vivo
# In short: (§4)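 Rotorod neurotoxicity in mice (18–25 g) following i.p. dosing of a suspension in 0.5% methylcellulose in water, tested at intervals between 0.25 and 4 h. Impairment was scored as failure to keep equilibrium on a 6 r.p.m. rod, reported as number impaired/number tested.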
# Mus musculus [14] = assay: Neurotoxicity in albino Carworth Farms No.1 mouse assessed as motor impairment at 100 mg/kg, ip after 2 hrs by rotarod test; assay type: toxicity, organism-based; parameters: dose 100 mg/kg, route intraperitoneal; details: in vivo; in short: as §4
# Mus musculus [15] = assay: Neurotoxicity in albino Carworth Farms No.1 mouse assessed as motor impairment at 100 mg/kg, ip after 4 hrs by rotarod test; assay type: toxicity, organism-based; parameters: dose 100 mg/kg, route intraperitoneal; details: in vivo; in short: as §2
# Mus musculus [16] = species on record: Mus musculus; assay: Protective index, ratio of TD50 for albino Carworth Farms No.1 mouse to ED50 for albino Carworth Farms No.1 mouse by 6Hz minimal clonic seizure test; assay type: functional
# In short: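 Mouse 6 Hz (32 mA) quantification, compound given i.p. at the time of peak effect. Groups of at least eight mice at varied doses.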
# Mus musculus [17] = assay: Anticonvulsant activity in ip dosed albino Carworth Farms No.1 mouse assessed as time needs to show peak effect for electric-current for 3 secs-induced seizure after 0.25 hrs by 6Hz minimal clonic seizure test; assay type: functional
# Mus musculus [18] = assay: Neurotoxicity in albino Carworth Farms No.1 mouse assessed as motor impairment at 100 mg/kg, ip after 1 hr by rotarod test; assay type: toxicity, organism-based; parameters: dose 100 mg/kg, route intraperitoneal; details: in vivo; in short: as §4
# Mus musculus [19] = assay: Anticonvulsant activity in albino Carworth Farms No.1 mouse assessed as protection against maximal electroshock-induced seizure at 30 mg/kg, ip after 0.5 hrs; assay type: functional, organism-based; parameters: dose 30 mg/kg
# In short: (§5)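 Mouse MES test with compound given i.p. (30, 100 or 300 mg/kg) in 0.5% methylcellulose; tested at 0.5 and 4 h. Corneal stimulus of 50 mA at 60 Hz for 0.2 s, electrodes primed with 0.5% butacaine in 0.9% NaCl. Protection is abolition of hindlimb tonic extension; scored as protected/tested.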
# Mus musculus [20] = assay: Anticonvulsant activity in albino Carworth Farms No.1 mouse assessed as protection against maximal electroshock-induced seizure at 30 mg/kg, ip after 4 hrs; assay type: functional, organism-based; parameters: dose 30 mg/kg; in short: as §5
# Mus musculus [21] = assay: Anticonvulsant activity in albino Carworth Farms No.1 mouse assessed as protection against maximal electroshock-induced seizure at 100 mg/kg, ip after 0.5 hrs; assay type: functional, organism-based; parameters: dose 100 mg/kg; in short: as §5
# Mus musculus [22] = assay: Anticonvulsant activity in albino Carworth Farms No.1 mouse assessed as protection against maximal electroshock-induced seizure at 100 mg/kg, ip after 4 hrs; assay type: functional, organism-based; parameters: dose 100 mg/kg; in short: as §5
# Mus musculus [23] = assay: Anticonvulsant activity in albino Carworth Farms No.1 mouse assessed as protection against maximal electroshock-induced seizure at 300 mg/kg, ip after 0.5 hrs; assay type: functional, organism-based; parameters: dose 300 mg/kg; in short: as §5
# Mus musculus [24] = assay: Anticonvulsant activity in albino Carworth Farms No.1 mouse assessed as protection against maximal electroshock-induced seizure at 300 mg/kg, ip after 4 hrs; assay type: functional, organism-based; parameters: dose 300 mg/kg; in short: as §5
# Mus musculus [25] = assay: Anticonvulsant activity in albino Carworth Farms No.1 mouse assessed as protection against electric-current for 3 secs-induced seizure at 100 mg/kg, ip after 1 hr by 6Hz minimal clonic seizure test; assay type: functional, organism-based; parameters: dose 100 mg/kg; in short: as §1
# Mus musculus [26] = assay: Neurotoxicity in albino Carworth Farms No.1 mouse assessed as motor impairment at 30 mg/kg, ip after 4 hrs by rotarod test; assay type: toxicity, organism-based; parameters: dose 30 mg/kg, route intraperitoneal; details: in vivo; in short: as §2
# Mus musculus [27] = assay: Neurotoxicity in albino Carworth Farms No.1 mouse assessed as motor impairment at 300 mg/kg, ip after 4 hrs by rotarod test; assay type: toxicity, organism-based; parameters: dose 300 mg/kg, route intraperitoneal; details: in vivo; in short: as §2
# Mus musculus [28] = assay: Anticonvulsant activity in ip dosed albino Carworth Farms No.1 mouse assessed as protection against electric-current for 3 secs-induced seizure after 0.25 hrs by 6Hz minimal clonic seizure test; assay type: functional; details: albino Carworth Farms No.1, ip
# [29] = Neurotoxicity in ip dosed albino Carworth Farms No.1 mouse assessed as motor impairment after 0.5 hrs by rotarod test; assay type: toxicity, organism-based; details: Carworth Farms No.1 (albino), in vivo
# In short: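 Rotorod test in mice (18–25 g) dosed i.p. with compound suspended in 0.5% methylcellulose in water. Tested 30 min after dosing. Impairment was scored as inability to keep equilibrium on a 6 r.p.m. rod. TD50 came from groups of ≥8 mice at the time of peak effect, with 95% confidence intervals by probit analysis (Finney method).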
SMILES,Activity (Mus musculus [1]),Activity (Mus musculus [2]),Activity (Mus musculus [3]),Activity (Mus musculus [4]),Activity (Mus musculus [5]),Activity (Mus musculus [6]),Activity (Mus musculus [7]),Activity (Mus musculus [8]),Activity (Mus musculus [9]),Activity (Mus musculus [10]),Activity (Mus musculus [11]),Activity (Mus musculus [12]),Activity (Mus musculus [13]),Activity (Mus musculus [14]),Activity (Mus musculus [15]),Time (Mus musculus [17]) [h],Activity (Mus musculus [18]),Activity (Mus musculus [19]),Activity (Mus musculus [20]),Activity (Mus musculus [21]),also measured
O=C1NC(=O)[C@@H](c2ccccc2)N2CCC[C@@H]12,inactive,Non-toxic,Non-toxic,Non-toxic,inactive,inactive,inactive,inactive,inactive,inactive,inactive,inactive,Non-toxic,Non-toxic,Non-toxic,0.25,Non-toxic,inactive,inactive,inactive,Ratio TD50/ED50 (Mus musculus [16]): 12.2; Activity (Mus musculus [22]): inactive; Activity (Mus musculus [23]): inactive; Activity (Mus musculus [24]): inactive; Activity (Mus musculus [25]): inactive; Activity (Mus musculus [26]): Non-toxic; Activity (Mus musculus [27]): Non-toxic
CCOC(=O)CN1C(=O)[C@H](c2ccccc2)N2CCC[C@H]2C1=O,inactive,Non-toxic,Non-toxic,Toxic,Active,inactive,inactive,inactive,inactive,inactive,inactive,inactive,Non-toxic,Non-toxic,Non-toxic,0.25,Non-toxic,inactive,inactive,Active,ED50 (Mus musculus [28]): 55.6 mg/kg; TD50 at 0.5 h [29]: 178 mg/kg; Activity (Mus musculus [22]): inactive; Activity (Mus musculus [23]): Active; Activity (Mus musculus [24]): Active; Activity (Mus musculus [26]): Non-toxic; Activity (Mus musculus [27]): Non-toxic
